We go through two compounds from article PMC5488126 (CPT: Pharmacometrics & Systems Pharmacology, 2017).

For series [1] the following is noted: cited from earlier work.
Series [2] is described as follows: Rat PK model of AZD5153 plasma concentrations. It is filed as in vivo, Han Wistar rat. As to conditions: oral, population typical estimate (RSE), estimated from observed data. In short, it runs like this:
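Female Han Wistar rats, 9–10 weeks old, were dosed orally in 0.5% hydroxymethylcellulose with 0.1% Tween80. Plasma was taken 2 h postdose on days 1, 4 and 7 and measured by LC-MS/MS. Data were fitted to a one-compartment model with first-order absorption, with ka and clearance fixed from a separate toxicology study and volume estimated. Fitting used FOCE-ELS and included between-subject variability.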

Another series deals with circulating platelets. Put plainly: Rat platelet count study fitted to myelosuppression model. The settings on record: for platelet changes in rat: oral. It counts as in vivo, Han Wistar rat.
The test system of series [3] is platelet counts. Put plainly: Simulation of human platelet counts with healthy BM. As to conditions: healthy simulations, converted from rat slope using fu.
Series [4] deals with platelet counts. As to conditions: human, BM dysfunction simulations. In short, it runs like this:
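The Friberg platelet model was extended with a capacity term fr on the proliferating compartment. fr rose linearly from a baseline fraction of 0.65 (initial Circ0 61.2 ×10⁹/L) over recovery durations of 1 h and 10, 30, 100, 300 and 1,000 days. Runs used slope 0 (recovery only) or 0.45 with 300 mg q.d. for 98 days. Schedules compared over 300-day recovery were 300 mg q.d. continuous, b.i.d. 3 on 4 off, and q.d. 7 on 7 off. fr was also varied from 0.25 to 1.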

For the compound `Cc1sc2c(c1C)C(c1ccc(Cl)cc1)=N[C@@H](CC(=O)Nc1ccc(O)cc1)c1nnc(C)n1-2` [OTX015], the “frequency of severe TCP by pretreatment baseline” value in series [1] (OTX015 phase 1 trial) is listed as “severe TCP was more frequent in patients with low platelet counts at pretreatment baseline”. Also, the “dose-limiting toxicity in patients” value in series [1] (phase I, nonleukemia hematological malignancies) is on record as “thrombocytopenia (TCP) as a dose‐limiting toxicity (DLT)”.

Consider `COc1nnc2ccc(N3CCC(c4ccc(OCCN5CCN(C)C(=O)[C@H]5C)cc4)CC3)nn12` [AZD5153, (3R)‐4‐[2‐[4‐[1‐(3‐methoxy‐[1,2,4]triazolo[4,3‐b]pyridazin‐6‐yl)‐4‐piperidyl]phenoxy]ethyl]‐1,3‐dimethyl‐piperazin‐2‐one], for which the V in series [2] is 0.39 (16) L/kg. The “platelet changes in rat” value is “negligible platelet changes” with circulating platelets (0.1 mg/kg q.d.), “clear effects” with circulating platelets (1 mg/kg q.d.) and “clear effects” with circulating platelets (1.5 mg/kg b.i.d. (3 on 4 off)). For the same compound, the slopeAZD5153 is reported as 0.09 (14) 1/(μmol/L) in the series on circulating platelets (rat platelet PD model, total concentrations, population typical estimate (RSE)) and 0.45 1/(μmol/L) with platelet counts [3]. Besides, the “Recovery +drug induced myelosuppression: slopeAZD5153” value in the series with platelet counts [4] is 0.45 1/(μmol/L).
